# The source made the active and inactive calls. The calls are words filed in the database; no cut-off is given here.
# What was measured:
# HeLa [1] = assay: Induction of apoptosis in human HeLa cells assessed as proportion of late apoptotic cells at 11 uM by AnnexinV-FITC/PI staining based FACS analysis (reference value: 14.5%); format: functional
# HeLa [2] = assay: Induction of cell cycle arrest in human HeLa cells assessed as downregulation of Cdk2 protein expression at 7 to 11 uM by western blot analysis; format: functional, cell-based; conditions: dose 7-11 µM
# Outline: (§1)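 Protein extracted from treated and untreated HeLa, BCA-quantified and normalised; SDS-PAGE, PVDF transfer, 5% skim milk block; primary antibodies 18 h at 4 °C, HRP secondary; chemiluminescent detection of Cdk-2, cyclin A2, cyclin B1, Cdc-25 with β-actin loading control.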
# HeLa [3] = assay: Induction of apoptosis in human HeLa cells assessed as proportion of early apoptotic cells at 11 uM by AnnexinV-FITC/PI staining based FACS analysis (reference value: 4.5%); format: functional
# HeLa [4] = assay: Induction of apoptosis in human HeLa cells assessed as proportion of late apoptotic cells at 7 uM by AnnexinV-FITC/PI staining based FACS analysis (reference value: 14.5%); format: functional
# [5] = Cytotoxicity against human MCF-10A cells assessed as inhibition of cell growth incubated for 24 hrs by MTT assay; format: toxicity, cell-based
# Outline: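 Non-tumorigenic breast epithelial line grown in MEGM with 5% horse serum at 37 °C and 5% CO2. Plated at 8 × 10^3 cells per well and treated 24 h later for 24 h at 5–100 μM. MTT (0.5 mg/mL in HBSS) was applied for 2–4 h at 37 °C in the dark, then DMSO. Read at 570 nm for IC50.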
# HeLa [6] = assay: Induction of cell cycle arrest in human HeLa cells assessed as proportion of cell accumulation at G2 phase at 11 uM by propidium iodide staining based flow cytometry (reference value: 8.7%); format: functional
# HeLa [7] = assay: Induction of apoptosis in human HeLa cells assessed as fold increase in caspase-3 activation at 7 to 11 uM by fluorometric assay relative to control; format: functional; conditions: dose 7-11 µM
# Outline: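 HeLa seeded at 3 × 10^6 in 6-well plates, treated at 7 and 11 μM; caspase-3, -8 and -9 activity each measured by fluorometric kit per manufacturer's protocol; fluorescence read at ex 400 nm / em 505 nm; fold change versus control; mean ± SD.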
# MDA-MB-231 = assay: Antiproliferative activity against human MDA-MB-231 cells assessed as inhibition of cell growth incubated for 24 hrs by MTT assay; format: functional, cell-based; conditions: MDA-MB-231, 24 h
# Outline: (§2)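 Cells kept in DMEM with 10% FBS and 1% antibiotic-antimycotic at 37 °C and 5% CO2. Seeded at 8 × 10^3 cells per 100 μL and left 24 h, then exposed 24 h to 5, 10, 20, 50 or 100 μM. MTT at 0.5 mg/mL in HBSS was added for 2–4 h at 37 °C in the dark. Formazan was dissolved in DMSO, A570 was read, and IC50 was derived.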
# HeLa [8] = assay: Induction of apoptosis in human HeLa cells assessed as DNA fragmentation by measuring CH-deformation with enhanced peak at 1420 to 1440 cm^-1 at 7 to 11 uM incubated for 24 hrs by surface-enhanced Raman spectroscopic analysis; format: functional, cell-based; conditions: dose 7-11 µM
# Outline: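 DNA isolated from control and 7 or 11 μM-treated HeLa, mixed 8:2 with 40–45 nm gold nanoparticles as SERS substrate, 10 min incubation; confocal Raman with 633 nm laser at 5 mW, 600 g/mm grating, 3 cm−1 resolution, 3 accumulations of 5 s integration.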
# HeLa [9] = assay: Induction of apoptosis in human HeLa cells assessed as proportion of early apoptotic cells at 7 uM by AnnexinV-FITC/PI staining based FACS analysis (reference value: 4.5%); format: functional
# HeLa [10] = assay: Induction of apoptosis in human HeLa cells assessed as proportion of viable cells at 11 uM by AnnexinV-FITC/PI staining based FACS analysis (reference value: 77.7%); format: functional
# HeLa [11] = assay: Induction of cell cycle arrest in human HeLa cells assessed as proportion of cell accumulation at G2 phase at 7 uM by propidium iodide staining based flow cytometry (reference value: 8.7%); format: functional
# PANC-1 = assay: Antiproliferative activity against human PANC-1 cells assessed as inhibition of cell growth incubated for 24 hrs by MTT assay; format: functional, cell-based; conditions: PANC-1, 24 h; outline: as §2
# HeLa [12] = assay: Inhibition of colony formation in human HeLa cells assessed as decrease in number of colonies formed at 3 to 6 uM incubated for 9 days by crystal violet staining based microscopic analysis; format: functional, cell-based; conditions: dose 3-6 µM, time 9.0 day
# Outline: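 HeLa seeded at 1 × 10^3 cells in 6-well plates; after attachment treated at 3 and 6 μM and grown 9 days at 37 °C; fixed in 70% methanol, stained with 0.3% crystal violet, PBS-washed; colonies imaged and counted by image analysis.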
# HeLa [13] = assay: Antiproliferative activity against human HeLa cells assessed as inhibition of cell growth incubated for 24 hrs by MTT assay; format: functional, cell-based; outline: as §2
# HeLa [14] = assay: Induction of cell cycle arrest in human HeLa cells assessed as downregulation of Cyclin B1 protein expression at 7 to 11 uM by western blot analysis; format: functional, cell-based; conditions: dose 7-11 µM; outline: as §1
# HeLa [15] = assay: Induction of cell cycle arrest in human HeLa cells assessed as proportion of cell accumulation at S phase at 11 uM by propidium iodide staining based flow cytometry (reference value: 15.9%); format: functional
# HeLa [16] = assay: Induction of apoptosis in human HeLa cells assessed as proportion of necrotic cells at 11 uM by AnnexinV-FITC/PI staining based FACS analysis (reference value: 3.4%); format: functional
# HeLa [17] = assay: Induction of cell cycle arrest in human HeLa cells assessed as proportion of cell accumulation at S phase at 7 uM by propidium iodide staining based flow cytometry (reference value: 15.9%); format: functional
# HeLa [18] = assay: Induction of apoptosis in human HeLa cells assessed as increase in number of cells with condensed nucleic acids at 7 to 11 uM incubated for 24 hrs by Hoechst 33342 staining based fluorescence light microscopy; format: functional, cell-based; conditions: dose 7-11 µM
# Outline: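 HeLa, 7 × 10^3 cells/well, treated 24 h at 7 and 11 μM; stained with Hoechst 33342 (1 μg mL−1 in PBS); condensed nuclei imaged through DAPI filter on inverted fluorescence microscope.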
compound,measurement,setting,value
C[C@@H](C[C@@H](O)[C@@H]1OC1(C)C)[C@@H]1CC[C@]2(C)C3=CC[C@H]4C(C)(C)C(=O)CC[C@]4(C)[C@H]3CC[C@@]12C,Activity,HeLa [1],50.1%
same,Activity,HeLa [2],Active
same,Activity,HeLa [3],15.8%
same,Activity,HeLa [4],10.1%
same,IC50 at 24 h,[5],83.3 µM
same,Activity,HeLa [6],6.2%
same,fold change (FC),HeLa [7],3
same,IC50,MDA-MB-231,23.9 µM
same,Activity,HeLa [8],Active
same,Activity,HeLa [9],50.9%
same,Activity,HeLa [10],29.6%
same,Activity,HeLa [11],5.4%
same,IC50,PANC-1,16.5 µM
same,inhibition,HeLa [12],Dose-dependent-effect
same,IC50,HeLa [13],11.7 µM
same,Activity,HeLa [14],Active
same,Activity,HeLa [15],9.8%
same,Activity,HeLa [16],4.5%
same,Activity,HeLa [17],4.9%
same,Activity,HeLa [18],Active
